Source: ChEMBL document CHEMBL1142987, “Cinnamoyl compounds as simple molecules that inhibit p300 histone acetyltransferase” (J Med Chem, 2007)
Calls of active or inactive are those of the source. The rule behind the calls is not given here.

Tests used:
[1] = molecular target: T1, Histone acetyltransferase p300 (Homo sapiens, UniProt Q09472); assay: Inhibition of GST-p300 HAT assessed as histone acetylation
In short: (§1)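 Recombinant histones H1, H2A, H2B, H3 and H4 were acetylated in vitro by the p300 HAT domain. Acetylated histones were detected by gel autoradiography, with Coomassie staining for total histone. IC50 was taken from densitometric dose–response curves, as the mean of at least three separate experiments.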

[2] = molecular target: Histone acetyltransferase KAT2B (Homo sapiens) (UniProt Q92831); assay: Activity of GST-PCAF assessed as HAT activity at 21 uM
In short: (§2)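 The same in vitro HAT assay was run with equal molar amounts of p300, PCAF and GCN5, each with a test compound at 5 or 21 µM. Acetylation was quantified by densitometry and expressed as percent variation from the DMSO-treated sample. Values are the mean of three independent experiments ± standard error.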

[3] = molecular target: Histone acetyltransferase KAT2A (Homo sapiens) (UniProt Q92830); assay: Activity of GST-GCN5 assessed as HAT activity at 21 uM; in short: as §2
HeLa [4] = assay: Acetylation of H3 in HeLa cells expressing H2B-EYFP upto 200 uM; assay type: functional, cell-based; conditions: Homo sapiens
In short: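 H2B-EYFP HeLa cells in 10% FCS-DMEM were treated with various compound concentrations up to 200 µM, then immunostained with anti-acetyl-H3 antibodies. H2B-EYFP fluorescence served as an internal control for protein expression.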

[5] = molecular target: T1, Histone acetyltransferase p300; assay: Activity of GST-p300 HAT assessed as HAT activity at 21 uM; in short: as §2
[6] = molecular target: T1, Histone acetyltransferase p300; assay: Inhibition of full length GST-p300 expressed in Sf9 cells assessed as histone acetylation
[7] = molecular target: T1, Histone acetyltransferase p300; assay: Inhibition of GST-p300 HAT expressed in bacteria assessed as histone acetylation
In short: as §1, with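 “domain. Compounds were tested at 25–400 µM, or from 0.19 µM for one compound.” for “domain.”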

[8] = molecular target: Histone acetyltransferase KAT2A (Homo sapiens) (UniProt Q92830); assay: Activity of GST-GCN5 assessed as HAT activity at 5 uM; in short: as §2
HeLa [9] = assay: Cytotoxicity in HeLa cells expressing H2B-EYFP above 20 uM; assay type: functional, cell-based; conditions: Homo sapiens, in the assay text read “above 40 uM” for “above 20 uM”
In short: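 Cell toxicity in compound-treated H2B-EYFP HeLa cells was scored as decreased H2B-EYFP fluorescence.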

HeLa [10] = assay: Reduction of acetylation in HeLa cells expressing H2B-EYFP at 20 uM; assay type: functional, Homo sapiens; design: scale not given: the % may be the effect or the level left
In short: (§3)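 HeLa cells stably expressing H2B-EYFP were grown in 10% FCS-DMEM and treated with 20 or 40 µM compound or DMSO. Cells were then immunostained for acetyl-H3. Mean anti-acetyl-H3 fluorescence was normalized to H2B-EYFP fluorescence in the same cells and expressed as percent inhibition versus DMSO. Each of three independent experiments analyzed 150 cells; mean and standard error are reported.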

HeLa [11] = assay: Reduction of acetylation in HeLa cells expressing H2B-EYFP at 40 uM; assay type: functional, Homo sapiens; design: scale not given: the % may be the effect or the level left; in short: as §3
[12] = molecular target: T1, Histone acetyltransferase p300; assay: Activity of GST-p300 HAT assessed as HAT activity at 5 uM; in short: as §2

T1 sequence (Q09472 whole entry, the tested form may be a part): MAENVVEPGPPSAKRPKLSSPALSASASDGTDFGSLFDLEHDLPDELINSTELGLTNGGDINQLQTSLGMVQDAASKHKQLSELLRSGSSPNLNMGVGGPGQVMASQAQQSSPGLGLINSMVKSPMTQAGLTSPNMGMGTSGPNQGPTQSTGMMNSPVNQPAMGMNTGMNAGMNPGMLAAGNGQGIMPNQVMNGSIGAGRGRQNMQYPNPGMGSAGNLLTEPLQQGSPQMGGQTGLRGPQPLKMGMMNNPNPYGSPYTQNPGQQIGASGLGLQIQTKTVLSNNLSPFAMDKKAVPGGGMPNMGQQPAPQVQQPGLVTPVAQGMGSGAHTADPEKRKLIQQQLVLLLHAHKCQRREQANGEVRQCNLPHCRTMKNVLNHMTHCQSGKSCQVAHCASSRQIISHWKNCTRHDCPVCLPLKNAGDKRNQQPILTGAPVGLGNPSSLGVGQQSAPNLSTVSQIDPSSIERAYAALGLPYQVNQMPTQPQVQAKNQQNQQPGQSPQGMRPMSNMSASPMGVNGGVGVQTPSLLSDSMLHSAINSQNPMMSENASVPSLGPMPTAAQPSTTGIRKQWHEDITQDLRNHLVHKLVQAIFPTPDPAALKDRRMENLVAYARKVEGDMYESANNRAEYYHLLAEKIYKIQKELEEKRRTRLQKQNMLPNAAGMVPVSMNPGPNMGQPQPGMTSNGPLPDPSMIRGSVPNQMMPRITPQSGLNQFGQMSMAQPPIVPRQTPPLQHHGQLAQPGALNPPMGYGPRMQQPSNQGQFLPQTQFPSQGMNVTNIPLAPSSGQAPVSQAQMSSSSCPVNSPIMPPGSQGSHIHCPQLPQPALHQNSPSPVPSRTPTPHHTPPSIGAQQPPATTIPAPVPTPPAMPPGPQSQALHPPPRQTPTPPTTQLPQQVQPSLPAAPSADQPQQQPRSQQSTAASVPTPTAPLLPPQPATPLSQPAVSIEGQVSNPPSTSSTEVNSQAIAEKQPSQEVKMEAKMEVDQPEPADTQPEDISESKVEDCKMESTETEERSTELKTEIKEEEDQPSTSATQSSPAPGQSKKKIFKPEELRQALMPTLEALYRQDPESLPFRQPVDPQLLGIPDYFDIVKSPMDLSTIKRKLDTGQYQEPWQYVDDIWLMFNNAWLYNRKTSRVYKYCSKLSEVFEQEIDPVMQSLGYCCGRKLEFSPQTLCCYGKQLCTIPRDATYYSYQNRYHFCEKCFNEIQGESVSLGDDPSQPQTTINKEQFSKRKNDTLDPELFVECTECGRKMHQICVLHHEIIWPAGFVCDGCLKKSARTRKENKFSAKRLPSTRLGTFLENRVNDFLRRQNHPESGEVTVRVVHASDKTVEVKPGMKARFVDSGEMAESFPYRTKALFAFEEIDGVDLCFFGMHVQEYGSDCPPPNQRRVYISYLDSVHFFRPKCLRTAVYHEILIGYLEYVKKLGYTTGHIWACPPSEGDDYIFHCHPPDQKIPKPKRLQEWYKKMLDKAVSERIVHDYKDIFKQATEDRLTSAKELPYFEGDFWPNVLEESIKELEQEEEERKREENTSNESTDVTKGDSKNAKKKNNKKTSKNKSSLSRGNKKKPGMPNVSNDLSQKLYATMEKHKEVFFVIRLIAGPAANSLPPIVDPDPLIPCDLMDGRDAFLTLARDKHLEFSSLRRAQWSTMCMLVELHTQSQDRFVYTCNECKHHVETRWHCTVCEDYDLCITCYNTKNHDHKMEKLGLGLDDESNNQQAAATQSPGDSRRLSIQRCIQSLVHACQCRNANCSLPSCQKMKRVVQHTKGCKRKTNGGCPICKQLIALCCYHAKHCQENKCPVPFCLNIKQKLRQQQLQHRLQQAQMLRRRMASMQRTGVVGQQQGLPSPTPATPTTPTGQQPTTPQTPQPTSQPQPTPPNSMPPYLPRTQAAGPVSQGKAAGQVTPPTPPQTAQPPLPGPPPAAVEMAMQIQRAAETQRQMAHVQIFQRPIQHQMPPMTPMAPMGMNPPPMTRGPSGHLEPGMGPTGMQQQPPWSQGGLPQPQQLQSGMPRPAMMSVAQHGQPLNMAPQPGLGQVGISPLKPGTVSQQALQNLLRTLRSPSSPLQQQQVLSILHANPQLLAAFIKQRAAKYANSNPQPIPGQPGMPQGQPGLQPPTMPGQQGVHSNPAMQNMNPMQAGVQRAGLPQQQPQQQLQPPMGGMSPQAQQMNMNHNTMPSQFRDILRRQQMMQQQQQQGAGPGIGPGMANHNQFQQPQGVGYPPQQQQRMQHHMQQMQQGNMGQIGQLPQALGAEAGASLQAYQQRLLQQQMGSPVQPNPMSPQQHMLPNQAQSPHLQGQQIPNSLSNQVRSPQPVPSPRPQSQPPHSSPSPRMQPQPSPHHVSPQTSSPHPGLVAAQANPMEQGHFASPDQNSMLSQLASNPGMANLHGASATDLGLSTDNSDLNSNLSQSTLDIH
Histone acetyltransferase KAT2A (Homo sapiens), sequence (Q92830 2-837 limits assumed): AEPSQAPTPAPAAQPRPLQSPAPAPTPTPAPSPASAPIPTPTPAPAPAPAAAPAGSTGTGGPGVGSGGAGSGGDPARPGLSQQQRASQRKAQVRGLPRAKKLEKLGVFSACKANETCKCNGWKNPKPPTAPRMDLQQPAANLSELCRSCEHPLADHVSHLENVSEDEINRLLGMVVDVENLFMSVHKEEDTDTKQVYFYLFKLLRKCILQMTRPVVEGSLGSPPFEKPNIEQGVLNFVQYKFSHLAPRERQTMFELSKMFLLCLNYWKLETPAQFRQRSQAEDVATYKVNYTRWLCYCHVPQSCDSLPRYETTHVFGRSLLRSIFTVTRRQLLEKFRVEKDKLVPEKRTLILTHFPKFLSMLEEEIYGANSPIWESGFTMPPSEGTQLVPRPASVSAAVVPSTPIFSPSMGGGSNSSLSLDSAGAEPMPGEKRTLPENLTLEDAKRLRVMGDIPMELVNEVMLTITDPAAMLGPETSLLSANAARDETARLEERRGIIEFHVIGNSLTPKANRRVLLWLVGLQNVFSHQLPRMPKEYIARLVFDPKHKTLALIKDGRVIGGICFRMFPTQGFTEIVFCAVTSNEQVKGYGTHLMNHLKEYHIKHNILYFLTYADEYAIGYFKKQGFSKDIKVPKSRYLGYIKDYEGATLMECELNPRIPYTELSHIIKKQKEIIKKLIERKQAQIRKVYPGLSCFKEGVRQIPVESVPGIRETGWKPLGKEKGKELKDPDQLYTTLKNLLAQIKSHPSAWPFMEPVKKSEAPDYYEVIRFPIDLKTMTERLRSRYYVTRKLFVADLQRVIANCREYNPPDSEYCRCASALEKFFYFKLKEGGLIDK
Histone acetyltransferase KAT2B (Homo sapiens), sequence (Q92831 whole entry, looked up): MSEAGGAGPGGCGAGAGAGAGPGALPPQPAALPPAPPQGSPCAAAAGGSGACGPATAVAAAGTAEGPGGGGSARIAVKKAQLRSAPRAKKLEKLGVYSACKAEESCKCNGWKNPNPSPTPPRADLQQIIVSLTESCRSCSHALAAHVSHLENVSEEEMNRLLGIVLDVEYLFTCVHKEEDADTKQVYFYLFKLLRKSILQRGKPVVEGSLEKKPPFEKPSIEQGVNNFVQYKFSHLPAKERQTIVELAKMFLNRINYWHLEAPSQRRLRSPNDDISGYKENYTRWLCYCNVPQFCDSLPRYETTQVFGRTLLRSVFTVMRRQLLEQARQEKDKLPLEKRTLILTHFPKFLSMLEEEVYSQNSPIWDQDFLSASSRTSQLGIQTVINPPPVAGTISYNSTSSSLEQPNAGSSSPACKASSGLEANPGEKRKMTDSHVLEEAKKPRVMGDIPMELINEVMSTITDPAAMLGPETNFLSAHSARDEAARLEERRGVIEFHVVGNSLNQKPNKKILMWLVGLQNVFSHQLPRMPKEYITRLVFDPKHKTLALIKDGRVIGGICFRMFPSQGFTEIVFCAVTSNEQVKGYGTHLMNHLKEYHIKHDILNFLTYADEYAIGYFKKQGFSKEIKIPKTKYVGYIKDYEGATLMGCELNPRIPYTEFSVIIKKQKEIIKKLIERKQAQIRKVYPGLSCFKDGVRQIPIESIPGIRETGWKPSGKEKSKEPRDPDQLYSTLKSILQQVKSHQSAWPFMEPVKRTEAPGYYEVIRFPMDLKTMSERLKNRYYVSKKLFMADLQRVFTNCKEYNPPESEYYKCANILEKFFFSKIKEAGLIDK

`O=C(/C=C(O)/C=C/c1ccc(O)c(Br)c1)/C=C/c1ccc(O)c(Br)c1` gave an IC50 [1] of 33 µM.
Compound `O=C1/C(=C/c2ccc(O)c(O)c2)CCC/C1=C\c1ccc(O)c(O)c1` has an IC50 [1] of 233 µM.
With `O=C1/C(=C/c2ccc(O)c(C(=O)O)c2)CCC/C1=C\c1ccc(O)c(C(=O)O)c1` the IC50 [1] was 168 µM.
`O=C(/C=C(O)/C=C/c1ccc(O)c(C(=O)O)c1)/C=C/c1ccc(O)c(C(=O)O)c1` was tested, and the IC50 [1] was 21 µM, the Activity [2] was 68% and the Activity [3] was 38%. For the same compound, the Activity (HeLa [4]) was “inactive” and the Activity [5] was 50%.
With `COc1cc(/C=C/C(=O)CC(=O)/C=C/c2ccc(O)c(OC)c2)ccc1O` the Activity [6] was “inactive” and the Activity [7] was “inactive”.
`COc1cc(/C=C2\CCC/C(=C\c3ccc(O)c(OC)c3)C2=O)ccc1O` [CYCLOVALONE] gave an IC50 [1] of 111 µM.
For `O=C1/C(=C/c2ccc(O)c(Br)c2)CCC/C1=C\c1ccc(O)c(Br)c1`, the IC50 [1] was 5 µM, the Activity [8] was 70% and the Activity (HeLa [9]) was “Active”. The Activity (HeLa [10]) was 30%, the Activity (HeLa [11]) was > 50% and the Activity [12] was 50%.
Work on `O=C(/C=C(O)/C=C/c1ccc(O)c(O)c1)/C=C/c1ccc(O)c(O)c1` yielded an IC50 [1] of 46 µM.
